For series [1], the system named is Escherichia coli. The experiment in a line: Selectivity ratio, ratio of EC50 for Escherichia coli JS4 to ratio of EC50 for inhibition of conjugate DNA transfer between Escherichia coli JS10 and Escherichia coli JS4. The class given is functional. The gist of the method:
(§1)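 Each ratio divides one EC50 by another. The EC50s come from 100-min inhibitor exposures: separate donor and recipient survival assays, and a 1:9 donor:recipient liquid mating assay. Viable or transconjugant cells were counted on selective agar or by oxygen-quenched fluorescence in antibiotic medium.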

In series [2] the test system is Escherichia coli. The series can be described thus: Inhibition of conjugate DNA transfer between tetracycline-resistant F plasmid positive Escherichia coli JS10 to streptomycin-resistant F plasmid deficient Escherichia coli JS4. The class given is functional, organism-based. The gist of the method:
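F+ donor and F− recipient E. coli were mixed 1:9 in dilute liquid medium with increasing inhibitor concentrations for 100 min. Inhibitor was removed before transconjugants were selected with antibiotics. Transconjugants were counted as colonies on agar, or by oxygen-biosensor fluorescence in antibiotic medium. EC50 for DNA transfer was derived from the counts.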

For series [3], the system named is Escherichia coli. The series can be described thus: Cytotoxicity against tetracycline-resistant F plasmid positive Escherichia coli JS10. The class given is functional, organism-based. The gist of the method:
(§2)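 Donor and recipient strains were kept separate and exposed to inhibitor for 100 min. Inhibitor was added at the start and removed before selection. Surviving cells were counted on antibiotic-selective agar plates, or in antibiotic-containing medium by an oxygen-quenched fluorophore gel assay in which fluorescence is proportional to live cells. EC50 was determined from cell counts.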

Series [4] has as its system Escherichia coli. The series can be described thus: Selectivity ratio, ratio of EC50 for Escherichia coli JS10 to ratio of EC50 for inhibition of conjugate DNA transfer between Escherichia coli JS10 and Escherichia coli JS4. It is filed as functional. The gist of the method: as §1
Series [5] has as its system Escherichia coli. The series can be described thus: Selectivity ratio, ratio of EC50 for inhibition of conjugate DNA transfer between Escherichia coli JS10 and Escherichia coli JS4 to EC50 for Escherichia coli JS10. It is filed as functional. The gist of the method:
as §1

In series [6] the test system is Type IV secretion-like conjugative transfer relaxase protein TraI (Escherichia coli (strain SMS-3-5 / SECEC)), B1LRJ1 [Y16F]. The series can be described thus: (§3) Inhibition of Escherichia coli F plasmid TraI relaxase Y16F mutant assessed as oriT ssDNA cleavage at 200 nM.
Series [7] has as its system Escherichia coli. The series can be described thus: Selectivity ratio, ratio of EC50 for Escherichia coli JS4 to EC50 for Escherichia coli JS10. The class given is functional. The gist of the method:
as §1

Series [8] deals with Type IV secretion-like conjugative transfer relaxase protein TraI (Escherichia coli (strain SMS-3-5 / SECEC)), B1LRJ1 [Y16F]. The description is as §3. The source holds these as a separate data set.
For series [9], the system named is Escherichia coli. The experiment in a line: Cytotoxicity against streptomycin-resistant F plasmid deficient Escherichia coli JS4. The class given is functional, organism-based. The gist of the method:
as §2

Series [10] concerns the target T1, Type IV secretion-like conjugative transfer relaxase protein TraI (Escherichia coli (strain SMS-3-5 / SECEC), UniProt B1LRJ1, Y16F). The series can be described thus: Inhibition of Escherichia coli F plasmid TraI relaxase Y16F mutant assessed as oriT ssDNA cleavage by competitive inhibition assay. In a few lines: (§4)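 Truncated F plasmid TraI (residues 1–300, Y16F) was expressed in E. coli at 30°C as an intein–chitin-binding-domain fusion, purified on chitin resin and released by DTT cleavage. Biotinylated oriT ssDNA was either fluorescein end-labelled or hybridised after the reaction to an end-labelled probe. Reactions ran at 37°C, were stopped with SDS/EDTA at 80°C, and were read on streptavidin-coated plates.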

Series [11] deals with T1, Type IV secretion-like conjugative transfer relaxase protein TraI. The series can be described thus: Inhibition of Escherichia coli F plasmid TraI relaxase Y16F mutant assessed as oriT ssDNA cleavage by uncompetitive inhibition assay. The gist of the method:
as §4

Substrate in series [12]: O=P(O)(O)NP(=O)(O)O
The experiment in a line: Activity of Escherichia coli F plasmid TraI relaxase Y16F mutant assessed as oriT ssDNA cleavage. The gist of the method:
as §4

Consider 13 molecules from ChEMBL document CHEMBL1147039, “Disrupting antibiotic resistance propagation by inhibiting the conjugative DNA relaxase” (Proc Natl Acad Sci U S A, 2007).

The source made the active and inactive calls. No cut-off for these calls is given here.

In the case of `COP(=O)(OC)c1ccccc1P(=O)(OC)OC`, the “Ratio EC50” value was found to be 7100 with Escherichia coli [1], 0.0048 in the series with Escherichia coli [4], 210 in the series with Escherichia coli [5] and 1500000 with Escherichia coli [7]. Besides, the EC50 with Escherichia coli [2] is 14 µM; with Escherichia coli [3] it was 0.068 µM. The outcome in series [6] was inactive.

Turning to `CC1(C)S[C@@H]2[C@H](NC(=O)[C@H](N)c3ccccc3)C(=O)N2[C@H]1C(=O)O`, the result in series [6] was inactive.

`NCCCCCC(O)(P(=O)(O)O)P(=O)(O)O`: the outcome in [8] and in series [6] was inactive.

Regarding `O=C(O)CN(CP(=O)(O)O)CP(=O)(O)O`, in series [6], the result was inactive.

Turning to `O=P(O)(O)CCCCP(=O)(O)O`, the outcome in [6] was inactive.

Consider `O=P(O)(O)CN(CP(=O)(O)O)CP(=O)(O)O`, for which the result in series [6] was inactive.

Regarding `O=P(O)(O)C(Cl)(Cl)P(=O)(O)O` [CLODRONIC ACID], the outcome in series [8] was Active. In addition, the “Ratio EC50” value with Escherichia coli [1] stood at 26000; with Escherichia coli [4], 78; in the series with Escherichia coli [5], 0.013; in the series on Escherichia coli [7], 330. In addition, the EC50 in the series with Escherichia coli [2] turned out to be 0.11 µM; in the series with Escherichia coli [3], 9 µM; in the series with Escherichia coli [9] it was 3000 µM. For the same molecule, in [6], the outcome was inactive. For the same molecule, the Ki in series [10] was 0.003 µM.

As to `CC(O)(P(=O)(O)O)P(=O)(O)O` [ETIDRONIC ACID], the result in series [8] was Active. Also, the “Ratio EC50” value is 1100 in the series with Escherichia coli [1], 30 in the series with Escherichia coli [4], 0.034 in the series with Escherichia coli [5] and 38 in the series on Escherichia coli [7]. Further, the concentration giving a half-maximal response (EC50) with Escherichia coli [2] came out at 0.33 µM; with Escherichia coli [3], 10 µM; with Escherichia coli [9], 370 µM. Also, the outcome in [6] was inactive. Moreover, the Ki in series [10] was determined as 0.003 µM.

As for `O=P(O)(O)NP(=O)(O)O` [IMIDODIPHOSPHATE], the “Ratio EC50” value in the series on Escherichia coli [1] is on record as 20; with Escherichia coli [4], 0.014; in the series on Escherichia coli [7], 1400. Moreover, the EC50 was 10 µM in the series on Escherichia coli [2], 0.43 µM with Escherichia coli [3] and 620 µM in the series with Escherichia coli [9]. For the same molecule, the Ki in series [11] came out at 0.0027 µM; in [10] it was 0.002 µM. Besides, the result in series [6] was inactive.

In the case of `O=P(O)(O)CNCP(=O)(O)O` [IMINOBIS(METHYLPHOSPHONIC ACID)], the “Ratio EC50” value in the series with Escherichia coli [1] was determined as 9000; with Escherichia coli [4] it was 0.028; in the series with Escherichia coli [5] it was 36; in the series with Escherichia coli [7] it was 330000. Besides, the results for the 50% effective concentration (EC50) with Escherichia coli [2], with Escherichia coli [3] and in the series with Escherichia coli [9] were 0.58 µM, 0.016 µM and 5000 µM, respectively. Further, in series [6], the outcome was inactive.

`O=P(O)(O)CP(=O)(O)O` [MEDRONIC ACID]: the “Ratio EC50” value was found to be 20 in the series with Escherichia coli [1], 1.5 in the series with Escherichia coli [4], 0.68 in the series with Escherichia coli [5] and 1700 in the series on Escherichia coli [7]. For the same molecule, the results for the EC50 with Escherichia coli [2], with Escherichia coli [3] and with Escherichia coli [9] were 0.35 µM, 0.51 µM and 870 µM, respectively. Further, the result in [6] was inactive. Moreover, the Ki in series [10] was determined as 0.003 µM.

As to `NCCC(O)(P(=O)(O)O)P(=O)(O)O` [PAMIDRONIC ACID], the result in series [8] and in series [6] was inactive. Moreover, the EC50 with Escherichia coli [2], in the series on Escherichia coli [3] and in the series with Escherichia coli [9] was over 10000 µM throughout.

B1: Type IV secretion-like conjugative transfer relaxase protein TraI (Escherichia coli (strain SMS-3-5 / SECEC)), B1LRJ1 Y16F (protein)
chain: MMSIAQVRSAGSAGNFYTDKDNYYVLGSMGERWAGRGAEQLGLQGSVDKDVFTRLLEGRLPDGADLSRMQDGSNKHRPGYDLTFSAPKSVSMMAMLGGDKRLIDAHNQAVDFAVRQVEALASTRVMTDGQSETVLTGNLVMALFNHDTSRDQEPQLHTHAVVANVTQHNGEWKTLSSDKVGKTGFIENVYANQIAFGRLYREKLKEQVEALGYETEVVGKHGMWEMPGVPVEAFSGRSQTIREAVGEDASLKSRDVAALDTRKSKQHVDPEIKMTEWMQTLKETGFDIRAYRDAAEQRAYTRTQTPGPASQDGPDVQQAVTQAIAGLSERKVQFTYTDVLARTVGILPPEAGVIERARAGIDEAISREQLIPLDREKGLFTSGIHVLDELSVRALSRDIMKQNRVTVHPEKSVPRTAGYSDAVSVLAQDRPSLAIVSGQGGAAGQRERVAELVMMAREQGREVQIIAADRRSQMNLKQDERLSGELITGRRQLLEGMAFTPGSTVIVDQGEKLSLKETLTLLDGAARHNVQVLITDSGQRTGTGSALMAMKDAGVNTYRWQGGEQRPATIISEPDRNVRYARLAGDFAASVKAGEESVAQVSGVREQAILTQAIRSELKTQGVLGHQEVTMTALSPVWLDSRSRYLRDMYRPGMVMEQWNPETRSHDRYVIDRVTAQSHSLTLRDAQGETQVVRISSLDSSWSLFRPEKMPVADGERLRVTGKIPGLRVSGGDRLQVASVSEDAMTVVVPGRAEPASLPVADSPFTALKLENGWVETPGHSVSDSAKVFAAVTQMAMDNATLNGLARSGRDVRLYSSLDETRTAEKLARHPSFTVVSEQIKAHAGETSLETSISLQKAGLHTPAQQAIHLALPVLESKKLAFSMVDLLTEAKSFAAEGTGFTELGGEINAQIKRGDLLYVDVAKGYGTGLLVSRASYEAEKSILRHILEGKEAVTPLMERVPGELMEKLTSGQRAATRMILETSDRFTVVQGYAGVGKTTQFRAVMSAVNMLPESMRPRVVGLGPTHRAVGEMRSAGVDAQTLASFLHDTQLQQRSGETPDFSNTLFLLDESSMVGNTDMARAYALIAAGGGRAVASGDTDQLQAIAPGQPFRLQQTRSAADVAIMKEIVRQTPELREAVYNLINRDVERALSGLERVKPSQVPRLEGAWAPEHSVMEFSHSQEAKLAEAQQKAMLKGEAFPDVPMTLYEAIVRDYTGRTPEAREQTLIVTHLNEDRRVLNSMIHDAREKAGELGKEQVMVPVLNTANIRDGELRRLSTWETHRDALVLVDNVYHRIAGISKDDGLITLEDAEGNTRLISPREAVAEGVTLYTPDTIRVGTGDRMRFTKSDRERGYVANSVWTVTAVSGDSVTLSDGQQTRVIRPGQERAEQHIDLAYAITAHGAQGASETFAIALEGTEGNRKQMAGFESAYVALSRMKQHVQVYTDNRQGWTDAINNAVQKGTAHDVFEPKPDREVMNAERLFSTARELRDVAAGRAVLRQAGLAGGDSPARFIAPGRKYPQPYVALPAFDRNGKSAGIWLNPLTTDDGNGLRGFSGEGRVKGSGDAQFVALQGSRNGESLLADNMQEGVRIARDNPDSGVVVRIAGEGRPWNPGAITGGRVWGDIPDNSVQPGAGNGEPVTAEVLAQRQAEEAIRRETERRADEIVRKMAENKPDLPDGKTEQAVREIAGQERDRAAITEREAALPESVLRESQREREAVREVARENLLQERLQQMERDMVRDLQKEKTLGGD
For B1, in [12], the Km was 0.294 µM and the Vmax worked out at 0.51 nM/s.
